Reference: ChEMBL document CHEMBL1250451, “Mechanistic insights into a Ca2+-dependent family of alpha-mannosidases in a human gut symbiont” (Nat Chem Biol, 2010)

Experiments:
Assay type in all cases: protein assay; call rule not given here
[1] = substrate: O=[N+]([O-])c1ccc(O[C@H]2O[C@H](CO)[C@@H](O)[C@H](O)[C@@H]2O)cc1; test: Activity of Bacteroides thetaiotaomicron GH92 alpha-mannosidase GH92 alpha-mannosidase 3994 assessed as mannose release after 16 hrs by HPLC
[2] = substrate: O=[N+]([O-])c1ccc(O[C@H]2O[C@H](CO)[C@@H](O)[C@H](O)[C@@H]2O)cc1; test: (§1) Ratio of Kcat to Km for Bacteroides thetaiotaomicron GH92 alpha-mannosidase GH92 alpha-mannosidase 3994 assessed as mannose release after 16 hrs by HPLC
[3] = substrate: OC[C@H]1O[C@H](O[C@H]2[C@H](O)[C@H](O)[C@@H](O)O[C@@H]2CO)[C@@H](O)[C@@H](O)[C@@H]1O; test: as §1
[4] = substrate: O=[N+]([O-])c1ccc(O[C@H]2O[C@H](CO)[C@@H](O)[C@H](O)[C@@H]2O)cc1; test: (§2) Ratio of Kcat to Km for Bacteroides thetaiotaomicron GH92 alpha-mannosidase GH92 alpha-mannosidase 3530 assessed as mannose release after 16 hrs by HPLC
[5] = substrate: OC[C@H]1O[C@H](O[C@H]2[C@H](O)[C@H](O)[C@@H](O)O[C@@H]2CO)[C@@H](O)[C@@H](O)[C@@H]1O; test: as §2
[6] = substrate: O=[N+]([O-])c1ccc(O[C@H]2O[C@H](CO)[C@@H](O)[C@H](O)[C@@H]2O)cc1; test: (§3) Activity of Bacteroides thetaiotaomicron GH92 alpha-mannosidase GH92 alpha-mannosidase 3530 assessed as mannose release after 16 hrs by HPLC
[7] = substrate: OC[C@H]1O[C@H](O[C@H]2[C@H](O)[C@H](O)[C@@H](O)O[C@@H]2CO)[C@@H](O)[C@@H](O)[C@@H]1O; test: as §3
[8] = substrate: O=[N+]([O-])c1ccc(O[C@H]2O[C@H](CO)[C@@H](O)[C@H](O)[C@@H]2O)cc1; test: (§4) Ratio of Kcat to Km for Bacteroides thetaiotaomicron GH92 alpha-mannosidase GH92 alpha-mannosidase 4093 assessed as mannose release after 16 hrs by HPLC
[9] = substrate: OC[C@H]1O[C@H](O[C@H]2[C@H](O)[C@H](O)[C@@H](O)O[C@@H]2CO)[C@@H](O)[C@@H](O)[C@@H]1O; test: as §4
[10] = substrate: O=[N+]([O-])c1ccc(O[C@H]2O[C@H](CO)[C@@H](O)[C@H](O)[C@@H]2O)cc1; test: (§5) Activity of Bacteroides thetaiotaomicron GH92 alpha-mannosidase GH92 alpha-mannosidase 4093 assessed as mannose release after 16 hrs by HPLC
Method in brief: (§6)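 Yeast mannan or ovalbumin (mostly high-mannose N-glycans) at 1 mg ml−1 was incubated with recombinant IMAC-purified enzyme from E. coli. The methods give enzyme at 2 μM and the table footnote gives 1 μM. Buffer was 100 mM sodium HEPES pH 7.0 with 1 mg ml−1 BSA and 2 mM CaCl2. Aliquots were taken at 1 and 16 h and boiled 10 min. Mannose was measured by HPLC and scored by signal: >500 nC +++, 200–500 ++, <200 +.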

[11] = substrate: OC[C@H]1O[C@H](O[C@H]2[C@H](O)[C@H](O)[C@@H](O)O[C@@H]2CO)[C@@H](O)[C@@H](O)[C@@H]1O; test: as §5; method in brief: as §6

B1: Alpha-1,2-mannosidase (BT_3994) (Bacteroides thetaiotaomicron), Q8A0M7 (protein)
chain: MKTPIYLLLIVCIFASCNTKQTQAEIDYTSYVNPFIGTDFTGNTYPGAQAPFGMVQLSPDNGLPGWDRISGYFYPDSTIAGFSHTHLSGTGAGDLYDISFMPVTLPYKEAEAPLGIYSKFSHDEESAYAGYYQVRLKDYHINVELTATERCGIQRYTFPKAEAAIFLNLKKAMNWDFTNDSHIEVVDSVTIQGYRYSDGWARDQRIYFRTRFSKPFDKVELDTTAIIKDKQHIGTAVIARFDFHTEEGEQILVNTAISGVSMEGAAKNLQAEVPENDFDKYLAETKANWNRQLGKIEVEGDNQDDKVNFYTALYHSMIAPTIYSDVDGAYYGPDKKVHQSDGWVNYSTFSLWDTYRAAHPLFTYTEPERVNDMVKSFIAFFEQNGRLPVWNFYGSETDMMIGYHAVPVIVDAYLKGIGNFDAEKALAACVATANLDNYRGIGLYKQLGYIPYNVTDHYNAENWSLSKTLEYAFDDYCIAEMANKMGKKEIADEFYKRSQNYKNVYNPATSFMQPRDDKGNFIKDFKADEYTPHICESNGWQYFWSVQHDIDGLIDLTGGKNRFAEKLDSMFTYHPAADEELPIFSTGMIGQYAHGNEPSHHVIYLFNAVGQQNLTQKYVAKVMNELYKNEPAGLCGNEDCGQMSAWYVFSAMGFYPVNPVSGKYEIGTPLFPEMKLHLANGKTFTVLAPKVSKENIYIQSIKVDGQPYNKTYLTHEQIMSGTTVEFEMGNTPLVEVEFEEQTQ
For B1, the Km [1] was 3700 µM, the kcat [1] was 1.57 s⁻¹ and the kcat/Km [2] was 433 M⁻¹ s⁻¹. It also gave a kcat/Km [3] of 0.0833 M⁻¹ s⁻¹.

B2: Alpha-1,2-mannosidase (BT_3530) (Bacteroides thetaiotaomicron), Q8A1X8 (protein)
chain: MTPSVAQNTKYVNLFIGTSGDNGQVAPGAAAPFGMVCVCPDNDPRSHAGYDYAVTKVSGISVNRLSGVGCSGGGGNLRIRPVAPSQELHIKKSREKATPGYYSTAFTNGIKTELTATNAMAVERYKFPRSLSAALWIDFASTFEDVATCHYKRISETCIEGYVQAKNVCGHGCYKLYFSLNTSQPFQLEEQKETTACLTFGKKVRSVEVRIGLSALSSELASWECARWEKMDFEDVKSRTADQWEKQLSAIDVKGGKKDDRVIFYTSLYRTYLSPADVSSPDGAYLGTDGKVYISEDFRYYSNWSLWDTFRTKFPLLVLTEPAKMRDMATSLIHLYATGKKDWSTGFESTPTVRTEHAVILLLDAYRKGITNLDFRKGYAGMKQEMERLPMRSPDQKMESAYDLWAMAKIAEIIGEKADSEQYRQRSVSLFEETWKKEFMNVTPAFEVMKNNGLYQGTRWQYRWAAPQYIDKMIEWVGQDSLRLQLTYFFDHHLYNQGNEPDIHVPYLFNRLGAPEKTQQIVRSLMTEPMIHKYGGNSEFKTPYLGKAFKNAPEGYSPEMDEDDGTMSAWYVFGAMGFYPLLVGDEYYDLTSPLFDRVLLRLTNGNVLTIQTEGRKKKDAPIKSIHFNGKKIADYRISHNELIKGGELIYNYK
With B2 the kcat/Km [4] was “Not Active”, the kcat/Km [5] was 1.58 M⁻¹ s⁻¹ and the Km [6] was “Not Active”. For the same protein, the kcat [6] was “Not Active”, the Km [7] was 610 µM and the kcat [7] was 0.001 s⁻¹.

B3: Alpha-1,2-mannosidase family protein (BT_4093) (Bacteroides thetaiotaomicron), Q8A0C8 (protein)
chain: MKHKFLFILLFSLVLEGMVTTQAVAGDYVHQVNTLIGTKGTGLTSGYLYPGATYPYGMVQFTPSYFSKRSGFVINQLSGGGCEHMGNFPTFPVKGKLKMSPDNILNYRINVSEEKGHAGYYEAMVQEDIKAKLTVTERTGMASYEYPADQQYGTIIIGGGISATPIEQAAIVITAPNKCEGYAEGGNFCGLRTPYKVYFVAEFDTDAFETGTWKREELMPNTTFAEGEYSGVYFTFDVNKKKNIQYKIGVSYVSVENARENLKAENAEWDFQKIQNQAEAKWNHYLGMIEVEGTNPDRTTQFYTHLYRSFIHPNVCSDVNGEYMGADFRVHKSRSKHYTSFSNWDTYRTQIQLLSMLDPEVASDIVISHQLFAEQSGGSFPRWVMANIETGVMQGDPTPILIANAYAFGARNYDPKPIFKIMRKGAEEPGSKSQDVETRPGLKQYLDKGYYNASIQLEYTSADFAIGQFALHAVGDEFASWRYFHFARSWKNLYNSDTGWLQSRNPDGSWKSLGEDFRESTYKNYFWMVPYDIAGLVEIIGGKEKAEKRLDEFFTRLDAGYNDAWFASGNEPSFHIPWIYNWIGRPYKTQEIINRVLNEQYSSKIDGLPGNDDLGTMGAWYVFACIGLYPEIPGVGGFTVNTPIFSSVKVHLKKGDIVIKGGSEKDIYIKSMKLNGKSYESTWIDWDQLNSGATIEYRTSGKPDMKWGAKVVPPSFP
B3 was tested, and the kcat/Km [8] was 9.08 M⁻¹ s⁻¹, the kcat/Km [9] was 38.3 M⁻¹ s⁻¹ and the Km [10] was 1300 µM. The kcat [10] was 0.0112 s⁻¹, the Km [11] was 35000 µM and the kcat [11] was 1.33 s⁻¹.
